Screening data deposited in PubChem BioAssay by several laboratories.
GAA850 FXN act: frataxin GAA850 promoter activation. HEK293 lucGAA850 FXN promoter luciferase reporter, 24 h; percent of 10 µM SAHA response. activation, % at 6 µM. actives 0.56% (n = 360,000). AID 540364;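 active = activation above the average of all compounds screened plus 3 SD, cutoff fixed separately per campaign, cut at about 7.5% in these data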;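 also: 0% = DMSO wells and 100% = 10 µM SAHA wells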
AHR act: activators of human aryl hydrocarbon receptor | AHR-responsive luciferase reporter cells, luminescence | P35869 | activation, % at 5 µM | actives 2.5% (n = 320,000); in the data active = activation above about 47%;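 also: 0% = vehicle wells and 100% = reference agonist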
SR-BI DiI inh: mouse SR-BI HDL lipid transfer inhibition. Q61009. inhibition, % at 12.5 µM. actives 0.96% (n = 320,000). ldlA[mSR-BI] CHO cells, DiI-HDL uptake fluorescence, 3 h;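 active = mean replicate inhibition of at least 70% and a set share of replicates each scoring 70 or more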;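 also: 0% = median of neutral control wells and 100% = median of positive control wells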
SR-BI DiI-HDL act: SR-BI HDL lipid transfer activation | activation, % at 12.5 µM | CHO ldlA[mSR-BI] cells, DiI-HDL uptake fluorescence, 3 h; 100 = double the neutral-control signal | actives 0.096% (n = 320,000) | AID 504775;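 active = mean replicate activation of at least 60% and every replicate at or above 60%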;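 also: 0% = median plate neutral-control signal and 100% = twice that signal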
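Test system: SR-BI-overexpressing, LDLR-lacking CHO cells; Medium: Ham's F12 with 0.5% BSA, HEPES 25 mM, pH 7.4; Schedule: 3 h, 37 °C; Technique: bottom-read fluorescence, 550/595 nm.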
ABCB6 inh 2: blocks the human ABCB6 transporter | K562-ABCB6 porphyrin accumulation, flow cytometry, 1 h; active compounds read low | fluorescence ratio to DMSO, % at 10 µM | actives 0.19% (n = 360,000);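 active = fluorescence ratio to DMSO below 75%, the collection mean minus 3 SD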;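 also: signal is porphyrin accumulated inside mitochondria; 100% equals median channel fluorescence of DMSO control wells; lower ratio means ABCB6 inhibition with less porphyrin fluorescence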
Target sequence (Q9NP58 whole entry, looked up): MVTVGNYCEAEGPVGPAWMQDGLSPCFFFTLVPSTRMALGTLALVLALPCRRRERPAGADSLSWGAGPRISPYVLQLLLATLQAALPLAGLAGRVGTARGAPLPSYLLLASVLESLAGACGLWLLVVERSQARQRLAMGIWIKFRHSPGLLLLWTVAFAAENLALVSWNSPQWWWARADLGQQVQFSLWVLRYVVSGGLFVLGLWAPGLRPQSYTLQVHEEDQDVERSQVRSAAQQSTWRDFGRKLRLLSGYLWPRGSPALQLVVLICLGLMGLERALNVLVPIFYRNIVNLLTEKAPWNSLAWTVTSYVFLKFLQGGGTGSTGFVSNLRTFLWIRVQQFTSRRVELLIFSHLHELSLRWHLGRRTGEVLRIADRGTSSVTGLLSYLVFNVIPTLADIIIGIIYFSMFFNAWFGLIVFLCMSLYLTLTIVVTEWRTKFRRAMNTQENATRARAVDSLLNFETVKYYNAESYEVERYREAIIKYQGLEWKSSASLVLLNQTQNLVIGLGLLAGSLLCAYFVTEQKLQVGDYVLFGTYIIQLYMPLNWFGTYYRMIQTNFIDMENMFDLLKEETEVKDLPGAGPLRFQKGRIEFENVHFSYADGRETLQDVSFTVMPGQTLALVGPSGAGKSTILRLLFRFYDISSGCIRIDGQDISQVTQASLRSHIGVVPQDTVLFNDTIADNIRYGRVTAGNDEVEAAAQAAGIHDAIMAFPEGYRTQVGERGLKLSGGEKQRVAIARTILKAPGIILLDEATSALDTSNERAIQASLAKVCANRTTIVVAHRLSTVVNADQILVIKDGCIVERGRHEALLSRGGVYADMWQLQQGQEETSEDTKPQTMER
HIF act: HIF pathway transcriptional activation | U2OS HRE-luciferase reporter, luminescence; normalized: DMSO 0%, desferrioxamine 100% | activation, % at 7.5 µM (by protocol) | actives 0.32% (n = 300,000);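 active = mean activation of at least 10% of the iron chelator positive control signal, with at least half of replicates also reaching 10%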
GAA30 counter: activates GAA30 frataxin promoter, counter-screen for GAA850 activators. actives 66% (n = 1,900). HEK293 lucGAA30 FXN promoter luciferase, 24 h; DMSO = 0%, 5 µM ipriflavone = 100%. shares compounds with GAA850 FXN act. AID 588350. activation, % at 6 µM;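 active = mean activation above the mean of solvent-only control wells plus 3 SD, cut at about 22% in these data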;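 also: counterscreen of GAA850 promoter hits where activity marks nonselective or luminescence artifacts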
FXN GAA850 conf: GAA850 FXN promoter activation confirmation; shares compounds with GAA850 FXN act; HEK293 lucGAA850 FXN promoter luciferase reporter, 24 h; 100% = activation by SAHA; activation, % at 6 µM; actives 86% (n = 1,900); AID 588351;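 active = mean activation above a set limit taken from the primary screen, cut at about 8% in these data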;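 also: 0% = DMSO wells and 100% = 10 µM SAHA wells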
The depositor's hits bear a star; i = inactive; x = not tested or not shown; ! = not active in a repeat. Compounds with a hit are over-represented: about 3.9% of the library has one in this group of screens.

SMILES	GAA850 FXN act	AHR act	SR-BI DiI inh	SR-BI DiI-HDL act	ABCB6 inh 2	HIF act	GAA30 counter	FXN GAA850 conf
Cc1cccc(NC(=O)c2cc(S(=O)(=O)N(C)c3ccc(F)cc3)ccc2Cl)n1	-1.6	2.5	11.1	-11.1	92.0	0.8	x	x
CC1CCN(c2ccc(NC(=O)c3ccc([N+](=O)[O-])o3)cc2)CC1	10.5*	-0.1	86.9*	-86.9	102.0	-3.1	79.9*	62.6*
c1ccc2oc(-c3ccn[nH]3)cc2c1	8.0*	1.8	-12.9	12.9	93.0	3.3	121.8*	38.4*
CCCOc1ccc(C(=O)Nc2cccnc2)cc1	0.5	7.1	3.7	-3.7	97.0	3.9	x	x
CC(/C=C/c1ccco1)=N/NC(=O)OC(C)(C)C	8.8*	5.0	-16.1	16.1	99.0	-0.1	68.4*	27.5*
CCOC(=O)C(CCCOc1ccccc1C)C(=O)OCC	0.4	-1.3	1.8	x	107.0	x	x	x
CCOC(=O)/C(=C/C=C1\Sc2ccccc2N1CC)C(C)=O	4.4	45.7	46.8	-46.8	106.0	0.7	x	x
Cc1[nH]c2c(ccc3cccnc32)c1C	1.5	3.1	9.0	-9.0	102.0	0.6	x	x
CCCCn1c(-c2ccc(OC(F)F)cc2)nc2c1c(=O)[nH]c(=O)n2CC(C)C	-1.5	3.3	53.1	-53.1	101.0	-0.1	x	x
COc1cc(OC)nc(NC(=O)NS(=O)(=O)c2ccccc2Cl)n1	0.0	-2.8	x	x	90.0	-0.3	x	x
CC[C@@]12C(=O)N(c3ccc(C)cc3)C(=O)N1[C@H](c1cccc(C)c1)[C@@H]1C(=O)N(Cc3ccccc3)C(=O)[C@@H]12	8.4*	3.9	-0.4	0.4	104.0	0.6	23.1*	12.4*
CCCN1C(=O)/C(=C/c2cc(C)n(C)c2C)SC1=Nc1ccc(OC)cc1	15.4*	14.2	23.4	-23.4	112.0	-0.1	19.9	11.9*
CC1CC(C)(C)Nc2ccc(N=O)cc21 (centres undefined)	12.5*	x	-7.8	7.8	209.0	-6.8	58.3*	67.4*
O=C(NC(=S)Nc1ccccc1C(=O)O)c1cncc(Br)c1	1.4	2.1	-17.3	17.3	98.0	0.5	x	x
CCc1nc2ccc(C(=O)NCCN3CCNC3=O)cn2c1N(C)Cc1ccc(OC)cc1	14.1*	x	x	x	93.0	x	22.4*	5.5
Cc1cc(C)cc(NC(=O)/C=C/c2ccc([N+](=O)[O-])s2)c1	8.7*	3.3	33.5	-33.5	111.0	2.3	-29.3	18.2*
COc1cc(OC)nc(Nc2nc(C(N)COCc3ccccc3)cs2)n1 (centres undefined)	7.6*	x	x	x	96.0	x	22.6*	14.2*
CCn1c(C)nc2cc(C(=O)N/N=C/c3ccccc3C)ccc21	12.9*	-3.6	56.8	-56.8	94.0	3.8	93.2*	36.2*
COc1ccc(-c2csc(Nc3cccc(C)n3)n2)cc1C	5.0	x	67.8	-67.8	97.0	5.8	x	x
COC(=O)c1c(-c2ccc(OC)cc2)oc2ccccc12	-0.3	4.2	60.9	-60.9	90.0	-0.3	x	x
COc1ccc(-c2nnc3cccc(Cl)n23)c(OC)c1	1.2	0.9	-3.5	3.5	104.0	0.2	x	x
COCCNC(=O)NC1(C(F)(F)F)Oc2ccc(Cl)cc2O1 (centres undefined)	14.9*	1.5	-11.1	11.1	106.0	1.9	16.5	10.9*
c1ccc(COc2cccc(-c3cc4nc(NCCOc5ccccc5)ccn4n3)c2)cc1	-0.6	x	x	x	96.0	x	x	x
C=C1C(=O)O[C@H]2[C@H]1[C@H](OC(=O)/C(C)=C\C)C[C@]1(CO1)[C@@H]1[C@H](OC(C)=O)C=C(C)[C@]21O	11.9*	x	-7.9	7.9	94.0	x	4.3	17.3*
O=C(c1ccco1)N1CCN(C(=O)c2cc3ccccc3oc2=O)CC1	0.0	1.4	3.9	-3.9	95.0	-0.4	x	x
SMILES	GAA850 FXN act	AHR act	SR-BI DiI inh	SR-BI DiI-HDL act	ABCB6 inh 2	HIF act	GAA30 counter	FXN GAA850 conf
OC1CCCN(c2c3c(nc4cc(-c5cccc(F)c5)nn24)CCCC3)C1 (centres undefined)	14.1*	17.9	63.9	-63.9	99.0	1.1	91.5*	31.6*
Cc1cc(NC(=O)NC2(C(F)(F)F)Oc3ccc(Cl)cc3O2)no1 (centres undefined)	17.9*	-0.9	-9.8	9.8	94.0	2.3	29.9*	14.6*
CCOC(=O)Nc1oc2ccccc2c(=O)c1C	-0.5	0.4	-5.1	5.1	97.0	-1.6	x	x
O=[N+]([O-])c1ccc(N/N=C/c2sc(N3CCOCC3)nc2-c2ccccc2)c(S(=O)(=O)Nc2ccccc2Cl)c1	0.8	x	-16.8	16.8	i	x	x	x
Cc1ccc(NC(=O)CCc2ccccc2)cc1C	2.0	x	x	x	82.0	x	x	x
Cc1cc2[nH]c3c(c[n+](C)c4ccccc34)c2cc1C	10.5*	5.6	-14.7	14.7	99.0	-1.9	-14.0	95.0*
O=C(c1ccc(S(=O)(=O)N2CCCC2)cc1)N1CCCC(C(F)(F)F)C1 (centres undefined)	-1.2	2.1	11.6	-11.6	100.0	-0.2	x	x
CC1CCCCN1C(=O)C(Cc1ccccc1)N1C(=O)C2CCCCC2C1=O (centres undefined)	-1.7	-1.5	-39.6	39.6	94.0	0.0	x	x
CCOCCCNC(=O)CCC(=O)NNc1nc2ccccc2c2nc(C)nn12	-0.4	-1.3	-32.6	32.6	96.0	0.5	x	x
O=C(NCc1ccco1)c1cc(-c2ccccc2)on1	9.1*	0.6	6.7	-6.7	92.0	12.0*	104.5*	37.4*
O=C(NC1CC(=O)c2sccc21)c1cccc(C(F)(F)F)c1 (centres undefined)	2.3	7.4	-20.4	20.4	88.0	-0.2	x	x
Fc1ccc(NC(=S)N/N=C/c2ccc(F)c(F)c2)cc1	3.9	15.3	7.9	-7.9	101.0	3.4	x	x
COc1ccc(CC(=O)N2CCN=C2SC)cc1OC	0.8	0.9	-11.7	11.7	94.0	0.1	x	x
COc1ccc(-n2nc(C(=O)NCC(=O)N3CCN(c4ccc(F)cc4)CC3)c3ccccc3c2=O)c(OC)c1	2.6	0.6	60.7	-60.7	98.0	2.3	x	x
COc1ccc(N(CC(=O)NCc2ccc3c(c2)OCO3)S(=O)(=O)c2ccccc2[N+](=O)[O-])c(OC)c1	-0.1	4.4	22.6	x	92.0	0.1	x	x
